Results reported in ChEMBL document CHEMBL4118021, “Studies of TAK1-centered polypharmacology with novel covalent TAK1 inhibitors” (Bioorg Med Chem, 2017).
Calls of active or inactive are those of the source. No cut-off for these calls is given here.

Assays:
Format in all cases: cell-based
[1] = target: MAP kinase-activated protein kinase 5 (Homo sapiens) (UniProt Q8IW41); assay: Binding affinity to MAPKAPK5 in human NCI-H23 cells at 1 uM by mass spectrometry based pull down assay
[2] = target: T1, 80S Ribosome (Homo sapiens) (UniProt P08865+P42677+P62753+P15880+P23396+P61247+P62701+P22090+P46782+P62081+P62241+P46781+P46783+P62280+P25398+P62277+P62263+P62841+P62244+P62249+P08708+P62269+P39019+P60866+P63220+P62266+P62847+P62851+P62854+P62979+P62857+P62273+P62861+P39023+P36578+P46777+Q02878+P18124+P62424+P62917+P32969+P27635+P62906+P62913+P30050+P26373+P40429+P50914+P61313+P18621+Q07020+Q02543+P84098+P46778+P35268+P62829+P62750+P83731+P61254+P61353+P46776+P46779+P47914+P62888+P62899+P62910+P49207+P42766+P18077+Q9Y3U8+P83881+P61927+P61513+P63173+P62891+P62945+P05388+P05386); assay: Binding affinity to RPL10A in human NCI-H358 cells at 1 uM by mass spectrometry based pull down assay
[3] = target: T1, 80S Ribosome (Homo sapiens); assay: Binding affinity to RPS5 in human NCI-H23 cells at 1 uM by mass spectrometry based pull down assay
[4] = target: Small ribosomal subunit protein eS6 (Homo sapiens) (UniProt P62753); assay: Binding affinity to RPS6 in human NCI-H358 cells at 1 uM by mass spectrometry based pull down assay
[5] = target: Neuroblast differentiation-associated protein AHNAK (Homo sapiens) (UniProt Q09666); assay: Binding affinity to AHNAK in human NCI-H23 cells at 1 uM by mass spectrometry based pull down assay
Outline: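 NCI-H23 or NCI-H358 cells were grown and lysed. Lysates were incubated overnight at 4 °C with 1 μM biotinylated covalent probe or DMSO, then pulled down on streptavidin beads. Proteins were run on polyacrylamide gels and stained with Coomassie. Bands were excised, digested and identified by mass spectrometry.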

[6] = target: Glutamine--fructose-6-phosphate aminotransferase [isomerizing] 1 (Homo sapiens) (UniProt Q06210); assay: Binding affinity to GFPT1 in human NCI-H358 cells at 1 uM by mass spectrometry based pull down assay
Chain of Glutamine--fructose-6-phosphate aminotransferase [isomerizing] 1 (Homo sapiens) (Q06210 whole entry): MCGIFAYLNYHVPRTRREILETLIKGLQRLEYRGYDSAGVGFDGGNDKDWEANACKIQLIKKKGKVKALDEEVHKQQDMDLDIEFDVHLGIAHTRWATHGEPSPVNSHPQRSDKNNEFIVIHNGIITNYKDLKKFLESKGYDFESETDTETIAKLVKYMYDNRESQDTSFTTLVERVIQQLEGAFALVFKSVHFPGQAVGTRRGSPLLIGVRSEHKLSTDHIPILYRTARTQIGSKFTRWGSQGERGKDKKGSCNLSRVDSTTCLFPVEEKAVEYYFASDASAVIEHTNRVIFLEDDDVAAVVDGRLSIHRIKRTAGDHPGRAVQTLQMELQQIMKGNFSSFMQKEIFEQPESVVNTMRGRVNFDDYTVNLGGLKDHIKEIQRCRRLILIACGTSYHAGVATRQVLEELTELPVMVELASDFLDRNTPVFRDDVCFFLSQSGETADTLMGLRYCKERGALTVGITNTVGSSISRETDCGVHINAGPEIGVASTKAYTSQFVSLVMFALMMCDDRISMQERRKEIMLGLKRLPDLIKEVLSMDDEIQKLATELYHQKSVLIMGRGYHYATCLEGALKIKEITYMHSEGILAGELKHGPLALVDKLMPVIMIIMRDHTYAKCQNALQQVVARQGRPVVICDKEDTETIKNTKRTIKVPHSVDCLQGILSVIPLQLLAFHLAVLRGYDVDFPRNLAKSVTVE

[7] = target: ADP-ribosylation factor-like protein 8B (Homo sapiens) (UniProt Q9NVJ2); assay: Binding affinity to ARL8B in human NCI-H23 cells at 1 uM by mass spectrometry based pull down assay
Chain of ADP-ribosylation factor-like protein 8B (Homo sapiens) (Q9NVJ2 whole entry): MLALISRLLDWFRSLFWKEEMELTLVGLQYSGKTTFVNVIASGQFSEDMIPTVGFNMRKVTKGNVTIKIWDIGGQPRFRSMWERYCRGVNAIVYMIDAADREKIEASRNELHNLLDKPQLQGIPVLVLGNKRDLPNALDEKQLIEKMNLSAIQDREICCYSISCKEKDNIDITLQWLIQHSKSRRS

[8] = target: Probable ATP-dependent RNA helicase DDX5 (Homo sapiens) (UniProt P17844); assay: Binding affinity to DDX5 in human NCI-H23 cells at 1 uM by mass spectrometry based pull down assay
[9] = target: DNA replication licensing factor MCM6 (Homo sapiens) (UniProt Q14566); assay: Binding affinity to MCM6 in human NCI-H23 cells at 1 uM by mass spectrometry based pull down assay
Chain of DNA replication licensing factor MCM6 (Homo sapiens) (Q14566 whole entry): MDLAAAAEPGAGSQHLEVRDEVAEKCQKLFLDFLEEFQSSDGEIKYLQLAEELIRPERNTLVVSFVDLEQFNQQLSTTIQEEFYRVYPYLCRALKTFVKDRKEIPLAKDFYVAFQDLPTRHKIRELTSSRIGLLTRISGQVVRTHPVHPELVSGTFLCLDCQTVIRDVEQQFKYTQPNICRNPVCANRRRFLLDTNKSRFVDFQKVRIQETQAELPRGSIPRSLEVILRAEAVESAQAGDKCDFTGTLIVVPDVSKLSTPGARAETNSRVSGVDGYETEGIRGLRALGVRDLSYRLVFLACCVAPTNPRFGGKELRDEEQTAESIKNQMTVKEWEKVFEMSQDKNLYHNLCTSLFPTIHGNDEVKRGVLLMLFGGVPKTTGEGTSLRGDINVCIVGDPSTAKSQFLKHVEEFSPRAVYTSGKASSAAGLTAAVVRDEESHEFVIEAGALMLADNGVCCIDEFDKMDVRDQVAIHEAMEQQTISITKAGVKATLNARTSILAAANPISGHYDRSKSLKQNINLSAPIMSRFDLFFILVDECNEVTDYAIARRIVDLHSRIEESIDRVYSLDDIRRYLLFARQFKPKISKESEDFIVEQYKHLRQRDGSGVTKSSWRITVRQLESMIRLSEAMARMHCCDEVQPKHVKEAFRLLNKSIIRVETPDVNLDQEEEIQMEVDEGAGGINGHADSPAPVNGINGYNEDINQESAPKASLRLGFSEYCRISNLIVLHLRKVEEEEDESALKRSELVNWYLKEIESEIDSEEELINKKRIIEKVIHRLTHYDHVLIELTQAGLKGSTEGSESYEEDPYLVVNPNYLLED

[10] = target: E3 ubiquitin-protein ligase HUWE1 (Homo sapiens) (UniProt Q7Z6Z7); assay: Binding affinity to HUWE1 in human NCI-H23 cells at 1 uM by mass spectrometry based pull down assay
[11] = target: Heterogeneous nuclear ribonucleoprotein D0 (Homo sapiens) (UniProt Q14103); assay: Binding affinity to HNRNPD in human NCI-H358 cells at 1 uM by mass spectrometry based pull down assay
Chain of Heterogeneous nuclear ribonucleoprotein D0 (Homo sapiens) (Q14103 whole entry): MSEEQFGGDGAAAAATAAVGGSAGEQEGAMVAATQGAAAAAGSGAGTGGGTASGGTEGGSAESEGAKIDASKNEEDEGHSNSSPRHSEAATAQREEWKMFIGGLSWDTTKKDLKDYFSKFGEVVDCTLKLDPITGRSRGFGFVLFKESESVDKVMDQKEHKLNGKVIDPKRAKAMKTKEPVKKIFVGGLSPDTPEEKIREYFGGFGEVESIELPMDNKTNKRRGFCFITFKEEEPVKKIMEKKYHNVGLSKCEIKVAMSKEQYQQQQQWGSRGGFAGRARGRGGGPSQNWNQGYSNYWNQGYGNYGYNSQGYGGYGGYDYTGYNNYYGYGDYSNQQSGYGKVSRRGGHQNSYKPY

[12] = target: Dual specificity mitogen-activated protein kinase kinase 1 (Homo sapiens) (UniProt Q02750); assay: Binding affinity to MAP2K1 in human NCI-H23 cells at 1 uM by mass spectrometry based pull down assay
[13] = target: Protein arginine N-methyltransferase 5 (Homo sapiens) (UniProt O14744); assay: Binding affinity to PRMT5 in human NCI-H358 cells at 1 uM by mass spectrometry based pull down assay
[14] = target: T2, Serine/threonine-protein kinase D2 (Homo sapiens) (UniProt Q9BZL6); assay: Binding affinity to PRKD2 in human NCI-H23 cells at 1 uM by mass spectrometry based pull down assay
T2 sequence (whole entry): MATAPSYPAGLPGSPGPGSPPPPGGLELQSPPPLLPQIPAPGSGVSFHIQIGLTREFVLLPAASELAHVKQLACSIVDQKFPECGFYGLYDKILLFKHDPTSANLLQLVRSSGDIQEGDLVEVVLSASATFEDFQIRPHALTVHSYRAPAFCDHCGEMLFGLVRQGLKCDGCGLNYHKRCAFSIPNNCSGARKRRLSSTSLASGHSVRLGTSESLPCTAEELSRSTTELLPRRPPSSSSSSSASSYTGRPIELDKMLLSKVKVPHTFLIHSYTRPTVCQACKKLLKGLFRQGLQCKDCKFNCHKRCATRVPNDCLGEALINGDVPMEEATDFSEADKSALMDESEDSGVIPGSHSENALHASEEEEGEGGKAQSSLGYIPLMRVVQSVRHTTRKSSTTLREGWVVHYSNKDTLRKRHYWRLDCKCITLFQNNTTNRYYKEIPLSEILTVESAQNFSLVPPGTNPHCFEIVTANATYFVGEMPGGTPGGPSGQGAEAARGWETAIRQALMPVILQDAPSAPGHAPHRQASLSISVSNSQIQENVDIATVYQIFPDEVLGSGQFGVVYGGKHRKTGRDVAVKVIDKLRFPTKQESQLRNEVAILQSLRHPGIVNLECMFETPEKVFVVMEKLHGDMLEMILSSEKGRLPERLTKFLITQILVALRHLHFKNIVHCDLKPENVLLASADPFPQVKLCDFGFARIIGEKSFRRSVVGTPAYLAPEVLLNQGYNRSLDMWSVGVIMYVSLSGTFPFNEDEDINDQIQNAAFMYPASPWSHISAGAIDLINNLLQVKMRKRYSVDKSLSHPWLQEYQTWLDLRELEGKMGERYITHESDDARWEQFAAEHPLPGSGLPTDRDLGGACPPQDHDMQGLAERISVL

[15] = target: Cytochrome c (Homo sapiens) (UniProt P99999); assay: Binding affinity to CYCS in human NCI-H358 cells at 1 uM by mass spectrometry based pull down assay
Chain of Cytochrome c (Homo sapiens) (P99999 whole entry): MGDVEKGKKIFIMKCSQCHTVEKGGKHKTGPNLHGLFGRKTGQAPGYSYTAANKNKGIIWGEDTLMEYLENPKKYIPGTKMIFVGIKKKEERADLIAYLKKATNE

[16] = target: N-acetyl-D-glucosamine kinase (Homo sapiens) (UniProt Q9UJ70); assay: Binding affinity to NAGK in human NCI-H358 cells at 1 uM by mass spectrometry based pull down assay
Chain of N-acetyl-D-glucosamine kinase (Homo sapiens) (Q9UJ70 whole entry): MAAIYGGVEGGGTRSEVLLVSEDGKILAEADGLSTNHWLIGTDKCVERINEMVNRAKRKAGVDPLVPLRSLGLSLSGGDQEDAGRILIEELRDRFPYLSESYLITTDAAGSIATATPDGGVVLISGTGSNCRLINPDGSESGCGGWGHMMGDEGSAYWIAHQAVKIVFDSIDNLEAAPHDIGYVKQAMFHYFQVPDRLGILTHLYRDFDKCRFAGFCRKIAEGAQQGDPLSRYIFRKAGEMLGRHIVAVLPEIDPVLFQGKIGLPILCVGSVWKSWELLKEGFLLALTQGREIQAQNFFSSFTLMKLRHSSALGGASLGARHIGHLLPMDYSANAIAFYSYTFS

[17] = target: Serine/threonine-protein kinase WNK1 (Homo sapiens) (UniProt Q9H4A3); assay: Binding affinity to WNK1 in human NCI-H23 cells at 1 uM by mass spectrometry based pull down assay
Chain of Serine/threonine-protein kinase WNK1 (Homo sapiens) (Q9H4A3 whole entry, looked up): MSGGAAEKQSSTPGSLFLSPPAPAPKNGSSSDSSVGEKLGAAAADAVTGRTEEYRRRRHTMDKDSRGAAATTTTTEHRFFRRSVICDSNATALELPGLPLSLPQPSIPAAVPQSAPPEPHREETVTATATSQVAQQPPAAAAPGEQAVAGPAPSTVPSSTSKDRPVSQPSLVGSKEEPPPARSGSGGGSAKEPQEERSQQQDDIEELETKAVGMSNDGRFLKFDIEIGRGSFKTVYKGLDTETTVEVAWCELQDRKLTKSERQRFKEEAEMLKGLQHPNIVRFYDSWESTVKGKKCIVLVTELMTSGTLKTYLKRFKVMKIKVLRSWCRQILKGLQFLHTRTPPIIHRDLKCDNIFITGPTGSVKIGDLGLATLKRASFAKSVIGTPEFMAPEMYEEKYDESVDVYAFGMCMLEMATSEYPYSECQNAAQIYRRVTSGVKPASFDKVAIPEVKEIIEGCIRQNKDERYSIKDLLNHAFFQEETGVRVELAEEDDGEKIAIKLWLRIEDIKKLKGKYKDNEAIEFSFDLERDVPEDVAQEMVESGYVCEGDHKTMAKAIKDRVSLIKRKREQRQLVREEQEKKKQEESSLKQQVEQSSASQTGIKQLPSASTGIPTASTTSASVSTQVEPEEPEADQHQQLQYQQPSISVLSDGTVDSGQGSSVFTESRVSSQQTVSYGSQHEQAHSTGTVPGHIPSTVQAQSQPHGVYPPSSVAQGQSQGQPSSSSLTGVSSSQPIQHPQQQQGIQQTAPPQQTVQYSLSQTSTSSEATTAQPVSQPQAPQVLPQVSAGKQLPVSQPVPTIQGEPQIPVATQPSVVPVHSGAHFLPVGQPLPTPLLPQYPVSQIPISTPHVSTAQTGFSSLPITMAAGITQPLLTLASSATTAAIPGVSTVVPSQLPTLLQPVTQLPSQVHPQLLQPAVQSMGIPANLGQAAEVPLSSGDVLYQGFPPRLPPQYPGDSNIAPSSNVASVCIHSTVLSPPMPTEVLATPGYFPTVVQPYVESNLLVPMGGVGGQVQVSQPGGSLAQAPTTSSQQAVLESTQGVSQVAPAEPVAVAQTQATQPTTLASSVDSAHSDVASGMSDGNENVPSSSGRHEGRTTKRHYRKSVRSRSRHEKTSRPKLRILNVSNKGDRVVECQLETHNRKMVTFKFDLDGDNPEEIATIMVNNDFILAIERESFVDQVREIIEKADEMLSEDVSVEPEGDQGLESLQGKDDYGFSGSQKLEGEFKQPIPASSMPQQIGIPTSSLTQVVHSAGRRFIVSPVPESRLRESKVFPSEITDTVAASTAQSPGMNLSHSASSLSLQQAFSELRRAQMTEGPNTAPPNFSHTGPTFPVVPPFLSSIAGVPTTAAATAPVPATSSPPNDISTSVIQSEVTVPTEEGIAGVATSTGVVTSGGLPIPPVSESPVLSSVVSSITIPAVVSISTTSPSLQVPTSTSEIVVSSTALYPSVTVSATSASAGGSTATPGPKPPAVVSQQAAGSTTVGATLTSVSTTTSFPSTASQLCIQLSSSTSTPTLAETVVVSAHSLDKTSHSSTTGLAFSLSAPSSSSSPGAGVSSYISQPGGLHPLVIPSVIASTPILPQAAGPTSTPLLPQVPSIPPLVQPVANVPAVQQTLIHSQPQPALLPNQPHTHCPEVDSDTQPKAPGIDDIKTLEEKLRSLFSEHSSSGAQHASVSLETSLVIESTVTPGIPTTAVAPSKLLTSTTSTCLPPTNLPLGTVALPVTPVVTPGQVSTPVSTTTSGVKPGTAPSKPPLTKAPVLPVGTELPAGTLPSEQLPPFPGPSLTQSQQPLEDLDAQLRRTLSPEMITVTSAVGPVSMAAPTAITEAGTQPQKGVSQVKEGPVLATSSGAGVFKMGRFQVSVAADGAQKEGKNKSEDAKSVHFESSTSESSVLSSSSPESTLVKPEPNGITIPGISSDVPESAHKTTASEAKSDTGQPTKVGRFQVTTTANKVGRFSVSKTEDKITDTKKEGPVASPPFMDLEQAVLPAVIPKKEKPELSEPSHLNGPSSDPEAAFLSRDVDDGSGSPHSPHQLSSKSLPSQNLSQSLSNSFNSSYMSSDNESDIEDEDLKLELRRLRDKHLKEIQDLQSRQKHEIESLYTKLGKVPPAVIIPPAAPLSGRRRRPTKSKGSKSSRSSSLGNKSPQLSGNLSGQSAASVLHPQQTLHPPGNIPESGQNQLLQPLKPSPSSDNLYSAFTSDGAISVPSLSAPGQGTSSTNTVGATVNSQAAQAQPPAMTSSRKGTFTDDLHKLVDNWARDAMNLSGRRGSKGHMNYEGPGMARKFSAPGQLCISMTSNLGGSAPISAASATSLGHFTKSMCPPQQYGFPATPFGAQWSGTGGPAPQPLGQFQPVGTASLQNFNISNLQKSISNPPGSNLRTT

[18] = target: Serine/threonine-protein kinase TBK1 (Homo sapiens) (UniProt Q9UHD2); assay: Inhibition of TBK1 in human SKCO1 cells at 1 uM after 4 hrs using biotin labeled DIKPGNIMR probe by mass-spectrometric analysis relative to control

| Activity [1] | Activity [2] | Activity [3] | Activity [4] | Activity [5] | Activity [6] | Activity [7] | Activity [8] | Activity [9] | Activity [10] | Activity [11] | Activity [12] | Activity [13] | Activity [14] | Activity [15] | Activity [16] | Activity [17] | SMILES | inhibition [18] [%] |
| --- | --- | --- | --- | --- | --- | --- | --- | --- | --- | --- | --- | --- | --- | --- | --- | --- | --- | --- |
| Active | Active | Active | Active | Active | Active | Active | Active | Active | Active | Active | Active | Active | Active | Active | Active | Active | C=CC(=O)Nc1ccccc1Nc1nc(Nc2ccc(N3CCN(CCOCCOCCOCCNC(=O)CCCC[C@@H]4SC[C@@H]5NC(=O)N[C@@H]54)CC3)cc2)ncc1Cl |  |
|  |  |  |  |  |  |  |  |  |  |  |  |  |  |  |  |  | C=CC(=O)Nc1ccccc1Nc1nc(Nc2ccc(N3CCN(C)CC3)cc2)ncc1Cl | 59.3 |
